Activity, minimal effective dose and MTC data for three compounds are collected here from ChEMBL document CHEMBL2086314, “Synthesis and anticonvulsant activity of new N-Mannich bases derived from 3-(2-fluorophenyl)- and 3-(2-bromophenyl)-pyrrolidine-2,5-diones. Part II” (Bioorg Med Chem, 2012).

Calls of active or inactive are those of the source. The calls are words filed in the database; no cut-off is given here.

The test system of data set [1] is Mus musculus. Briefly: Neurotoxicity in CF-1 albino mouse assessed as myoclonic jerks at 100 mg/kg, ip measured after 0.5 hrs by rotarod test. Format: toxicity, organism-based. Further details: dose 100 mg/kg, route intraperitoneal. The conditions noted are these: in vivo.
Data set [2] concerns Mus musculus. Nature of the data set: Anticonvulsant activity in CF-1 albino mouse assessed as protection from maximal electric shock-induced seizures at 300 mg/kg, ip measured after 0.5 hrs. Format: functional, organism-based. Details: dose 300 mg/kg. An outline of the steps:
(§1)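 Male CF-1 mice dosed ip at 30, 100 or 300 mg/kg, suspension in 0.5% methylcellulose/water. MES: corneal electrodes primed with electrolyte containing anaesthetic, 50 mA, 60 Hz, 0.2 s. Examined 0.5 and 4 h after dosing. Value is the minimum dose protecting half or more of the animals.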

Data set [3] deals with Mus musculus. Briefly: Anticonvulsant activity in ip dosed CF-1 albino mouse assessed as protection from maximal electric shock-induced seizures measured after 4 hrs. The following applies: read-out: MED. It counts as functional. An outline of the steps:
as §1

Data set [4] concerns Mus musculus. Nature of the data set: Anticonvulsant activity in ip dosed CF-1 albino mouse assessed as protection against subcutaneous pentylenetetrazol-induced seizures measured after 4 hrs. The following applies: read-out: MED. Format: functional. An outline of the steps:
(§2)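 scPTZ test in male CF-1 mice. Compound suspended in 0.5% methylcellulose/water, ip at 30, 100 or 300 mg/kg. Pentylenetetrazole 85 mg/kg (CD97, clonic seizures lasting at least 5 s) given subcutaneously at the test time, read at 0.5 and 4 h. Value is the minimum dose protecting half or more of the animals.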

Data set [5] has as its system Mus musculus. Nature of the data set: Anticonvulsant activity in CF-1 albino mouse assessed as protection from maximal electric shock-induced seizures at 100 mg/kg, ip measured after 6 hrs. It counts as functional, organism-based. Further details: dose 100 mg/kg.
Data set [6] deals with Mus musculus. Briefly: Neurotoxicity in ip dosed CF-1 albino mouse assessed as motor impairment measured after 0.5 hrs by rotarod test. It counts as toxicity, organism-based. The following applies: in vivo. An outline of the steps:
(§3)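 Rotarod neurotoxicity in male CF-1 mice given ip doses of 30, 100 or 300 mg/kg (0.5% methylcellulose suspension), examined 0.5 and 4 h after dosing. Impairment means failing to hold balance on the rod for 1 min. Value is the minimum dose causing toxicity in half or more of the animals; response comments are recorded.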

Data set [7] has as its system Mus musculus. Nature of the data set: Neurotoxicity in CF-1 albino mouse assessed as motor impairment, ip measured after 4 hrs by rotarod test. Format: toxicity, organism-based. The conditions noted are these: in vivo.
Data set [8] deals with Mus musculus. Briefly: Anticonvulsant activity in ip dosed CF-1 albino mouse assessed as protection against subcutaneous pentylenetetrazol-induced seizures measured after 0.5 hrs. Format: functional. The conditions noted are these: read-out: MED. An outline of the steps: as §2
In data set [9] the test system is Mus musculus. Nature of the data set: Neurotoxicity in CF-1 albino mouse assessed as myoclonic jerks at 300 mg/kg, ip measured after 4 hrs by rotarod test. Further details: dose 300 mg/kg, route intraperitoneal. The conditions noted are these: in vivo. It counts as toxicity, organism-based.
For data set [10], the system named is Mus musculus. Nature of the data set: Anticonvulsant activity in CF-1 albino mouse assessed as protection from maximal electric shock-induced seizures at 300 mg/kg, ip measured after 4 hrs. Further details: dose 300 mg/kg. It counts as functional, organism-based. An outline of the steps: as §1
Data set [11] has as its system Mus musculus. Nature of the data set: Neurotoxicity in CF-1 albino mouse assessed as motor impairment at 300 mg/kg, ip measured after 4 hrs by rotarod test. Format: toxicity, organism-based. Further details: dose 300 mg/kg, route intraperitoneal. The conditions noted are these: in vivo. An outline of the steps:
as §3

The test system of data set [12] is Mus musculus. Briefly: Neurotoxicity in CF-1 albino mouse assessed as tonic extension at 300 mg/kg, ip measured after 0.5 hrs by rotarod test. It counts as toxicity, organism-based. Details: dose 300 mg/kg, route intraperitoneal. The conditions noted are these: in vivo. An outline of the steps: as §3
Data set [13] relates to Mus musculus. Briefly: Anticonvulsant activity in CF-1 albino mouse assessed as protection against subcutaneous pentylenetetrazol-induced seizures at 300 mg/kg, ip measured after 0.5 hrs. Format: functional, organism-based. Details: dose 300 mg/kg. An outline of the steps:
as §2

Data set [14] relates to Mus musculus. Briefly: Anticonvulsant activity in CF-1 albino mouse assessed as protection against subcutaneous pentylenetetrazol-induced seizures at 300 mg/kg, ip measured after 4 hrs. It counts as functional, organism-based. Further details: dose 300 mg/kg. An outline of the steps:
as §2

Data set [15] deals with Mus musculus. Nature of the data set: Anticonvulsant activity in ip dosed CF-1 albino mouse assessed as protection from maximal electric shock-induced seizures measured after 0.5 hrs. The conditions noted are these: read-out: MED. It counts as functional. An outline of the steps:
as §1

In data set [16] the test system is Rattus norvegicus. Briefly: Anticonvulsant activity in Sprague-Dawley rat assessed as protection from maximum electric shock-induced seizures at 30 mg/kg, po measured after 0.25 hrs. Format: functional. An outline of the steps: (§4)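 Male Sprague–Dawley rats, four per group, given 30 mg/kg orally as a suspension in 0.5% methylcellulose/water. MES stimulus 150 mA, 60 Hz, 0.2 s via corneal electrodes. Tested at 0.25, 0.5, 1, 2 and 4 h; value is rats protected out of four.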

Data set [17] relates to Rattus norvegicus. Nature of the data set: Anticonvulsant activity in Sprague-Dawley rat assessed as protection from maximum electric shock-induced seizures at 30 mg/kg, po measured after 0.5 hrs. It counts as functional. An outline of the steps:
as §4

Data set [18] has as its system Rattus norvegicus. Briefly: Anticonvulsant activity in Sprague-Dawley rat assessed as protection from maximum electric shock-induced seizures at 30 mg/kg, po measured after 1 hr. Format: functional. An outline of the steps: as §4
Data set [19] has as its system Rattus norvegicus. Nature of the data set: Anticonvulsant activity in Sprague-Dawley rat assessed as protection from maximum electric shock-induced seizures at 30 mg/kg, po measured after 2 hrs. It counts as functional. An outline of the steps:
as §4

For data set [20], the system named is Rattus norvegicus. Nature of the data set: Anticonvulsant activity in Sprague-Dawley rat assessed as protection from maximum electric shock-induced seizures at 30 mg/kg, po measured after 4 hrs. It counts as functional. An outline of the steps:
as §4

The subject of data set [21] is Rattus norvegicus. Nature of the data set: Neurotoxicity in Sprague-Dawley rat assessed as motor impairment at 30 mg/kg, po by rotarod test. Further details: dose 30 mg/kg, route oral. The following applies: in vivo. Format: toxicity, organism-based. An outline of the steps:
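Male Sprague–Dawley rats, four animals, oral 30 mg/kg in 0.5% methylcellulose/water. Motor impairment on the rotarod (failure to keep balance for 1 min) assessed alongside MES at five times from 0.25 to 4 h.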

Consider `O=C1CC(c2ccccc2Br)C(=O)N1CN1CCN(c2ncccn2)CC1` (racemic), for which the Activity entry in the data set with Mus musculus [1] and in the data set with Mus musculus [9] was “Toxic” throughout. In addition, the result with Mus musculus [2] was inactive. For the same compound, the minimal effective dose with Mus musculus [3] came to 100 mg/kg; in the data set on Mus musculus [4], 300 mg/kg; in the data set with Mus musculus [8], 100 mg/kg. In addition, the outcome with Mus musculus [5] was Active. For the same compound, the MTC in the data set with Mus musculus [6] and with Mus musculus [7] was 300 mg/kg each time.
Turning to `Cl.O=C1CC(c2ccccc2Br)C(=O)N1CN1CCN(Cc2ccccc2)CC1` (racemic), the result in the data set with Mus musculus [2], with Mus musculus [10], with Mus musculus [13] and in the data set with Mus musculus [14] was inactive. Further, the MTC in the data set with Mus musculus [6] stood at 300 mg/kg. In addition, the Activity entry in the data set with Mus musculus [11] is “Non-toxic”; in the data set with Mus musculus [12], “Toxic”.
For `Cl.Cl.O=C1CC(c2ccccc2Br)C(=O)N1CN1CCN(CCO)CC1` (racemic), the minimal effective dose in the data set with Mus musculus [15] came out at 100 mg/kg; in the data set on Mus musculus [3] it was 100 mg/kg; in the data set with Mus musculus [4], 300 mg/kg; in the data set on Mus musculus [8], 100 mg/kg. Also, the Activity result is listed as “Toxic” in the data set with Mus musculus [1]; “Non-toxic” in the data set on Mus musculus [11]; “Toxic” in the data set with Mus musculus [9]; 25% with Rattus norvegicus [16]; 25% with Rattus norvegicus [17]; 0% in the data set on Rattus norvegicus [18]. Also, the Activity is listed as 0% in the data set with Rattus norvegicus [19], 25% in the data set on Rattus norvegicus [20] and “Non-toxic” with Rattus norvegicus [21]. Besides, the MTC in the data set on Mus musculus [6] turned out to be 300 mg/kg.
